Experimental data taken from ChEMBL document CHEMBL1124858, “Methylsulfamic acid esters. A new chemical class of oral antiarthritic agents” (1990).
“And” between values parts separate entries of the source, which are not always exact repeats. Equal values may be shown once. The source made the active and inactive calls. No cut-off for these calls is given here.

What was measured:
Rattus norvegicus [1] = species on record: Rattus norvegicus; test: 32-day X-ray(0= normal to 10= maximum joint destruction) was determined.; type: functional
In short: (§1)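 Adjuvant-induced arthritic rats were dosed orally once daily from day 18 through day 50 after adjuvant injection, on a therapeutic regimen. The uninjected joint was X-rayed and scored blind at 32 days on an arbitrary scale from 0 (normal) to 10 (maximum joint destruction). Values are mean ± SD, compared with vehicle control by Dunnett's t test (p < 0.05).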

Rattus norvegicus [2] = test: Evaluated for the adjuvant-induced arthritis edema of uninjected paw on 11-day after 31.6 mg/kg dose of peroral administration of the compound; details: route oral
Rattus norvegicus [3] = test: Evaluated for the adjuvant-induced arthritis edema of uninjected paw on 32-day after 31.6 mg/kg dose of peroral administration of the compound; details: route oral
Rattus norvegicus [4] = test: Evaluated for the adjuvant-induced arthritis edema of uninjected paw on 32-day after 3.16 mg/kg dose of peroral administration of the compound; details: route oral
Rattus norvegicus [5] = test: Evaluated for the […] on 32-day after 10 mg/kg dose of peroral administration of the compound; type: functional; details: route oral
In short: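 Adjuvant-induced arthritic rat model with oral dosing from day 18 through day 50 post adjuvant. Edema was the volume change of the uninjected hind paw. The 11-day Δ is day 29 volume minus day 18 volume; the 32-day Δ is day 50 minus day 18. Values are mL ± SD against a vehicle control, by Dunnett's t test (p < 0.05).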

Mus musculus [6] = test: Evaluated for the Delayed type hypersensitivity (DTH) response to methylated BSA (mBSA) in sensitive mice at a dose of 31.6.00 mg/kg after peroral administration; type: functional
In short: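 Delayed-type hypersensitivity in mice: sensitized to mBSA on day 0, dosed orally on days 4, 5, 6 and 7, then challenged with mBSA in the left hind paw on day 7. Paw weight was measured 24 h after challenge. n = 10 per group. Result is % change from sensitized positive control, by Dunnett's t test. Negative control received Freund's complete adjuvant without mBSA.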

Rattus norvegicus [7] = test: Evaluated for the adjuvant-induced arthritis edema of uninjected paw on 11-day after 1 mg/kg dose of peroral administration of the compound; details: route oral
Rattus norvegicus [8] = test: Evaluated for the adjuvant-induced arthritis edema of uninjected paw on 11-day after 10 mg/kg dose of peroral administration of the compound; details: route oral
Rattus norvegicus [9] = test: Evaluated for the carrageenan-induced pleural volume in rats at a dose of 4 mg/kg after peroral administration.; type: functional; details: route oral
In short: (§2)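 Carrageenan-induced pleurisy in rats, Evans blue pleural effusion assay. Twenty oral doses, one per day, were given before carrageenan challenge. Pleural volume is mL ± SD, n = 6 per group, with % change from control and Dunnett's t test (p < 0.05).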

Rattus norvegicus [10] = species on record: Rattus norvegicus; test: Weight change of rat was determined; Not significant; type: functional, organism-based
In short: (§3)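 In adjuvant arthritic rats dosed orally from day 18 through day 50 post adjuvant injection, weight change was compared with vehicle control by Dunnett's t test.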

Rattus norvegicus [11] = test: Evaluated for the adjuvant-induced arthritis edema of uninjected paw on 32-day after 1 mg/kg dose of peroral administration of the compound; details: route oral
Rattus norvegicus [12] = test: Evaluated for the carrageenan-induced pleural volume in rats at a dose of 100 mg/kg after peroral administration.; type: functional; details: route oral; in short: as §2
Rattus norvegicus [13] = test: Evaluated for the adjuvant-induced arthritis edema of uninjected paw on 11-day after 3.16 mg/kg dose of peroral administration of the compound; details: route oral
Rattus norvegicus [14] = species on record: Rattus norvegicus; test: Weight change of rat was determined; + = significant increase in weight change from control; type: functional, organism-based; in short: as §3
Rattus norvegicus [15] = test: Evaluated for the carrageenan-induced pleural volume in rats at a dose of 3.16 mg/kg after peroral administration.; type: functional; details: route oral; in short: as §2
Rattus norvegicus [16] = test: Evaluated for the adjuvant-induced arthritis edema of uninjected paw on 32-day after 10 mg/kg dose of peroral administration of the compound; details: route oral
Rattus norvegicus [17] = test: Evaluated for the adjuvant-induced arthritis edema of uninjected paw on 32-day after 100 mg/kg dose of peroral administration of the compound; details: route oral
Rattus norvegicus [18] = test: Evaluated for the adjuvant-induced arthritis edema of uninjected paw on 11-day after 100 mg/kg dose of peroral administration of the compound; details: route oral
Rattus norvegicus [19] = species on record: Rattus norvegicus; test: X-rays scored on an arbitrary (0=normal to 10=max. joint destruction) scale in a blinded manner was determined; 32-day X-ray; type: functional; in short: as §1
Mus musculus [20] = test: Evaluated for the delayed type hypersensitivity (DTH) response to methylated BSA (mBSA) in sensitive mice after peroral administration of 50 mg/kg; type: functional; details: route oral
In short: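 Mice were sensitized to mBSA on day 0, dosed orally on days 4, 5, 6 and 7, and challenged with mBSA in the left hind paw on day 7. Paw weight was measured 24 h after challenge, with 10 mice per group. Negative controls received Freund's complete adjuvant without mBSA.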

## CNS(=O)(=O)OC[C@H](COc1ccccc1OC)OS(=O)(=O)NC
Rattus norvegicus [1]
  Score: 7.86
Rattus norvegicus [2]
  Edema: 0.16 mL
Rattus norvegicus [3]
  Edema: -0.03 mL

## CNS(=O)(=O)OCC(COc1ccccc1OC)OS(=O)(=O)NC (stereo unspecified)
Rattus norvegicus [1]
  Score: <5.82 and <5.77 and <6.9 and 7.8
Rattus norvegicus [4]
  Edema: <-0.38 mL
Rattus norvegicus [5]
  Edema: -0.41 mL and <-0.42 mL and <-0.61 mL
Mus musculus [6]
  Paw weight: 179 mg
Rattus norvegicus [7]
  Edema: 0.1 mL
Rattus norvegicus [8]
  Edema: <-0.39 mL
Rattus norvegicus [9]
  Pleural volume: 5.2 mL
Rattus norvegicus [10]
  Weight change: inactive
Rattus norvegicus [11]
  Edema: <-0.23 mL
Rattus norvegicus [12]
  Pleural volume: 4.92 mL
Rattus norvegicus [13]
  Edema: <-0.14 mL

## COc1ccc2c(c1)c(CC(=O)O)c(C)n2C(=O)c1ccc(Cl)cc1 [INDOMETHACIN]
Rattus norvegicus [1]
  Score: 3.54 and <4.07 and <3.8 and <4.04
Rattus norvegicus [14]
  Weight change: Active
Rattus norvegicus [15]
  Pleural volume: 3.5 mL

## CNS(=O)(=O)OC[C@@H](COc1ccccc1OC)OS(=O)(=O)NC
Rattus norvegicus [1]
  Score: <4.96 and 6.64
Rattus norvegicus [16]
  Edema: <-0.46 mL
Rattus norvegicus [8]
  Edema: <-0.33 mL
Rattus norvegicus [10]
  Weight change: inactive

## COc1ccccc1OCC(O)CO (stereo unspecified) [GUAIFENESIN]
Rattus norvegicus [17]
  Edema: -0.4 mL
Rattus norvegicus [18]
  Edema: 0.07 mL
Rattus norvegicus [19]
  Score: 8.83
Rattus norvegicus [10]
  Weight change: inactive

## O=P1(N(CCCl)CCCl)NCCCO1 (stereo unspecified) [CYCLOPHOSPHAMIDE ANHYDROUS]
Mus musculus [20]
  Paw weight: 153 mg
